# Screening results deposited in PubChem by several laboratories.
# PostGolgi yeast – phenotypic screen on post-Golgi transport, primary screen; post-Golgi transport phenotypic cell assay; inhibition, % at 10 µM; 98,000 tested, 0.9% active; AID 739, 2007;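 note: yeast cells grown in 1536-well plates; yeast grown about 18 h at 30C before absorbance read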
# PostGolgi ctrl – growth inhibition of yeast control strain, primary screen, counter-screen for post-Golgi transport modulator project | efflux-deficient yeast background strain, growth absorbance A615, 16 h | inhibition, % at 10 µM | 98,000 tested, 5% active | AID 738, 2007
# EphB4 antag – EphB4-ephrin-B2 interaction antagonists, primary screen, biochemical, TNYL-RAW peptide probe, fluorescence polarization; Ephrin type-B receptor 4 (Homo sapiens), P54760; EphB4 LBD / TNYL-RAW-Alexa532 peptide; inhibition, % at 7 µM; 97,000 tested, 0.15% active;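 active = inhibition above the screen-wide mean inhibition plus 3 SD, cut at about 15% in these data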;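 note: 0% = DMSO wells and 100% = excess unlabeled TNYL-RAW peptide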
# HIV Rev-RRE inh – HIV-1 Rev-RRE binding inhibitors, primary screen, biochemical, FRET, protein-RNA interaction. AID 704, 2007. Rev peptide-RRE RNA binding. 97,000 tested, 0.79% active. inhibition, % at 8 µM. P05866;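 active = inhibition above the screen-wide mean plus 3 SD, cut at about 35% in these data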;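 note: 0% = median DMSO wells and 100% = median Neomycin B control wells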
#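 Assay system: Labelled RRE RNA duplex and labelled Rev peptide | Times: 5 min preincubation and 15 min binding, 25 °C | Detection: FRET, ex 480 nm, em 540 and 671 nm | Evaluation: % inhibition of FRET ratio versus controls | Benchmarks: DMSO wells as 0% and neomycin B wells as 100% inhibition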
# Plk1 PBD FP – Plk1 polo box domain binding inhibitors, primary screen, biochemical, fluorescence polarization; Serine/threonine-protein kinase PLK1 (Homo sapiens), P53350; Plk1 PBD phosphopeptide binding; inhibition, %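 (tested at about 20 µM)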; 97,000 tested, 0.13% active; AID 693, 2007; in the data active = inhibition above about 34%, passing the limit was not always enough
# Target sequence (P53350 whole entry, looked up, the tested form may be a part): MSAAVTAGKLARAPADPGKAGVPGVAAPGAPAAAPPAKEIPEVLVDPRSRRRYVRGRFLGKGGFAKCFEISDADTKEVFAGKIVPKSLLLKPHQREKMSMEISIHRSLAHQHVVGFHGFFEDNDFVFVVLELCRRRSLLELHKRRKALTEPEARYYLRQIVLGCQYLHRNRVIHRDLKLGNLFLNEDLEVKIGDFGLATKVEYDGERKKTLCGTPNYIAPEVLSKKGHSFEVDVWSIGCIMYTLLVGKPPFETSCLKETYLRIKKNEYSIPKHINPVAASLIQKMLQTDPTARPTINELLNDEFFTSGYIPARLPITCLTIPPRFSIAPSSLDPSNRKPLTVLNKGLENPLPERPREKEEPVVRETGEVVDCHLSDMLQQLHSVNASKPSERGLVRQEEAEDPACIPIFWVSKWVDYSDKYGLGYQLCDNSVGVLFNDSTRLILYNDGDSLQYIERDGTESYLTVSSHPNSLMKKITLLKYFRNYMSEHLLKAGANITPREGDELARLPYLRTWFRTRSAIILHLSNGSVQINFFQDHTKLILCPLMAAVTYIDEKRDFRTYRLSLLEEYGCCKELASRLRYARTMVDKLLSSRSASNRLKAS
# PLK1 inh – human PLK1 kinase inhibitors, primary screen, biochemical, TR-FRET. Serine/threonine-protein kinase PLK1 (Homo sapiens), P53350. recombinant PLK1 kinase, TR-FRET peptide phosphorylation. inhibition, % at 10 µM. 97,000 tested, 0.53% active;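 active = inhibition of 50% or more in the single-concentration screen; inactive = inhibition below 50%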;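 note: 0% = DMSO max control and 100% = H-89 dihydrochloride min control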
# The depositor's hits bear a star; / = not tested or not shown; [ ] = dose if it differs, or a comment. Sampled rows, rich in hits. Any-hit rate of the full collection: about 6.4%. Cut-off read from the data, not from the text of the source, unless noted: active = inhibition above about 30%; inactive = the rest.
SMILES,PostGolgi yeast,PostGolgi ctrl,EphB4 antag,HIV Rev-RRE inh,Plk1 PBD FP,PLK1 inh
O=C1c2ccccc2C(=O)c2c(NCc3cccnc3)cccc21,-2,34*,6,-33,-11,-4
CCOC(=O)C1=C(C)N=c2s/c(=C3/C(=O)Nc4ccccc43)c(=O)n2C1c1ccc(C)cc1 (centres undefined),/,/,-2,13,5,-8
N#C/C(=C/c1ccc(Sc2nc3ccccc3[nH]2)o1)c1ccccc1F,41*,28,-7,18,-9,-6
O=C(Nc1ccccc1)Nc1ccc(C(=O)N2CCOCC2)cc1,4,-5,-5,-2,14,-5
CC(C)CC1NC(=O)N(CC(=O)N2CCN(S(=O)(=O)c3ccccc3)CC2)C1=O (centres undefined),-1,2,0,-1,6,-9
COc1ccc(-c2n[nH]c(C)c2-c2cnn(-c3ccccc3)c2)c(O)c1C,-12,50*,-8,12,-17,-11
CCn1c(CNc2ccc(Cl)cc2)nnc1SCc1ccccc1,99*,93*,-5,12,28,-12
Cc1cc(C)nc(SCCn2c(N(C)Cc3ccccc3)nc3c2c(=O)n(C)c(=O)n3C)n1,13,34*,-10,1,33,-2
COc1ccc(-c2nc(CS(=O)CC(=O)NC3CCCc4ccccc43)c(C)o2)cc1OC (centres undefined),5,2,-1,5,14,69*
COc1ccc(-c2cc(C#N)nc(N3CCNCC3)n2)cc1,-1,6,0,-5,2,55*
CCOC(=O)C1=C(c2ccccc2)N(C)C(=O)NC1c1ccc(O)c(OC)c1 (centres undefined),18,31*,4,1,17,-10
COc1ccccc1NC(=O)N(Cc1ccccc1)C1=NCC(C)S1 (centres undefined),7,28,7,15,-5,-7
COCCOC(=O)c1c(C)n(C)c2ccc(OC(=O)c3ccco3)cc12,-6,10,-3,7,-12,-10
CC1CCN(S(=O)(=O)c2cc(Br)cc(C(=O)NC3=NCCS3)c2)CC1,1,25,17*,17,4,-12
C=CCN1C(=Nc2cccnc2)SCC1(O)c1ccc(C)cc1 (centres undefined),6,43*,5,4,3,-3
Cc1cc(C)n2nc(SCc3nnc(SCc4ccccc4)s3)nc2n1,6,39*,-1,10,1,-13
CCOc1ccc(-n2c(SCC(=O)Nc3ccc4c(c3)OCO4)nc3ccccc3c2=O)cc1,0,19,-3,3,-12,-14
Nc1nc(SCc2ccccc2)ns1,-6,19,6,4,-9,-1
O=C(Cc1ccccc1)NCC(=O)OCC(=O)c1cccs1,1,0,3,10,-9,-10
O=C(c1cnc2n(c1=O)CCS2)N1CCc2ccccc21,3,8,/,/,/,/
CCOc1ccc(N(CC(=O)Nc2cccc(Cl)c2)S(=O)(=O)c2c(C)noc2C)cc1,7,45*,-1,10,2,0
c1ccc2c(c1)CCCN2Cc1nnnn1CC1CCCO1 (centres undefined),-9,-11,-2,55*,-37,27
COc1ccc(C2NC3=C(CCCC3)C(C#N)(C#N)C2(C#N)C#N)cc1 (centres undefined),-2,5,-5,46*,-31,7
CCOc1ccc(CCNC(=O)CN2CCN(Cc3ccccc3C)C2=O)cc1OCC,3,1,/,/,/,/
O=S(=O)(Nc1nc2ccccc2s1)c1ccc(Cl)s1,8,31*,1,8,-12,-14
SMILES,PostGolgi yeast,PostGolgi ctrl,EphB4 antag,HIV Rev-RRE inh,Plk1 PBD FP,PLK1 inh
O=C(CN(Cc1ccco1)C(=O)c1cc(=O)[nH]c2ccccc12)Nc1ccccc1Br,1,3,4,1,-19,-11
COCCNC(=O)CS(=O)Cc1nc(-c2ccc(Cl)cc2)oc1C (centres undefined),-2,5,-2,4,-21,-10
COc1ccc(S(=O)(=O)N(C)CC(=O)Nc2ccccc2C(F)(F)F)cc1Cl,-2,4,7,16,-17,-8
BrC(=C\c1ccccc1)/C=N/N1CCN(c2ccccn2)CC1,-4,38*,-9,1,13,-15
CC(C)(C)c1ccc(-c2nnc(SCCN3C(=O)c4ccccc4C3=O)o2)cc1,-3,33*,1,6,-2,-2
Cn1c(N)c(C(=O)CCl)c(=O)n(C)c1=O,-8,1,-2,7,5,-8
CCC(=O)Nc1nonc1-c1nc2ccccc2n1CCC(C)C,3,36*,4,12,-12,1
CCCN(CCC)CCCNC(=O)CS(=O)Cc1nc(-c2ccc(OC)c(OC)c2)oc1C (centres undefined),12,0,4,-1,-4,-12
CCc1c(C(=O)Nc2cc(C)ccc2OC)[nH]c(C)c1C(C)=O,29,55*,-7,-5,2,-9
Cc1cc(NC(=O)c2c(-c3ccccc3Cl)noc2C)no1,-2,9,2,2,13,-5
CCOC(=O)c1c(NS(C)(=O)=O)sc2c1CCC(C)C2 (centres undefined),-3,32*,1,2,11,-9
Cc1ccc(/C(C#N)=C\c2ccc(N3CCOCC3)o2)cc1,0,1,1,96*[fluorescence artefact?],-103,-15
O=C(CCC1CCCCC1)N1CCN(Cc2ccc3c(c2)OCO3)CC1,73*,38*,5,11,-19,-11
CCOc1ccc(C(=O)/C=C/c2ccccc2C(F)(F)F)cc1,-7,5,-3,8,-30,-11
Cn1c(N2CCCC2)nc2c1c(=O)n(Cc1ccc(F)cc1)c(=O)n2C,0,11,4,5,-8,-12
Cc1cccc(N2CCN(C(c3ccccc3)c3nnnn3C(C)(C)C)CC2)c1C (centres undefined),/,/,11,1,17,-4
CCn1cnc2sc(C(=O)N(Cc3ccc(N(C)C)cc3)Cc3ccco3)c(C)c2c1=O,12,39*,/,/,/,/
COC(=O)C(O)(CC(=O)Nc1cccc(SC)c1)C(F)(F)F (centres undefined),-1,-2,2,3,1,-16
COc1ccccc1C(=O)OCc1c(F)cccc1Cl,0,14,0,5,-2,-12
Cc1ccc(-n2nnnc2-c2cnoc2-c2cccc(F)c2)cc1,/,/,0,6,-16,-7
O=C(c1cccs1)N(Cc1nc2sc3c(c2c(=O)[nH]1)CCCC3)C1CCCC1,9,11,-5,7,-8,-2
Cc1nnsc1C(=O)NC1CCCCC1,-11,17,-2,1,-5,-9
Cc1cc(NC(=O)COc2cccc(Oc3ccccc3)c2)no1,5,31*,-5,2,13,-10
